# XBP1 UPR activ: activators of adaptive XBP1 UPR arm, primary screen, cell-based, CHO-XBP1 luciferase reporter, luminescence, uHTS; IRE1-XBP1 UPR activation; percent of tunicamycin response, DMSO as zero; activation, % at 20 µM; 330,000 tested, 0.33% active;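 active = versus positive control, 20 µM dose yields 30% or more activation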;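 note: 100% = tunicamycin at 10 µg/mL and 0% = DMSO only wells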
#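 Material: CHO-XBP1 cells stably carrying IRE1-XBP1-driven luciferase reporter / Amount: 1000 cells per well / Compound: 20 µM, 1% DMSO / Times: 6 h treatment, 37 °C / Detection: luciferase luminescence / Measure: % activation of reporter signal versus tunicamycin and DMSO controls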
# CHOP UPR activ: activators of apoptotic CHOP UPR arm, primary screen, cell-based, CHO-CHOP luciferase reporter, luminescence, uHTS; activation, % at 10 µM; AID 449763, 2010; 330,000 tested, 0.34% active; UPR activation; percent of tunicamycin response over DMSO baseline;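 active = at 10 µM dose, activation of 40% or more, normalized to positive control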;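 note: 100% = tunicamycin at 10 µg/mL and 0% = DMSO alone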
#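 System: CHO-CHOP luciferase reporter cell line | Buffer or medium: F12 medium containing 10% fetal bovine serum | Doses: One dose, 10 µM in 0.5% DMSO | Times: 6 h compound exposure at 37 °C after overnight seeding | Signal: Luciferase luminescence | Read-out: % activation vs tunicamycin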
# CSC inhib: cancer stem cell viability inhibitors, primary screen, luminescence. cancer stem cell-like cells viability. 300,000 tested, 1.1% active. inhibition, % at 7.5 µM. AID 2717, 2010; in the data active = inhibition above about 75%; tested in HMLE shEcad cells
# Beta cell apopt: inhibitors of cytokine-induced beta cell apoptosis, primary screen, luminescence. INS-1E cytokine-induced death, ATP luminescence, 48 h; percent of positive-control rescue, neutral wells zero. protection from apoptosis, % (concentration not given with the values). AID 435005, 2010. 300,000 tested, 0.8% active;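 active = Every replicate reaches about 75%, or at least half do and their mean reaches it too, limit read from the data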;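 note: 0% = cytokine-treated negative control wells and 100% = positive control rescue; higher means more ATP so stronger rescue from cytokine killing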
# T cruzi repl: inhibitors of intracellular T. cruzi growth, primary screen, luminescence, NIH3T3 host cells; T. cruzi beta-gal in NIH3T3, 90 h; inhibition, % (test concentration not listed); 300,000 tested, 1.4% active;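 active = mean inhibition across valid replicates above about 55%, limit read from the data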;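 note: signal also drops with host cell toxicity which is not excluded here; 0% = plate median of DMSO wells and 100% = zero luminescence signal; higher percent means less beta-gal luminescence so fewer parasites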
#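 Material: NIH/3T3 host cells with β-galactosidase reporter T. cruzi; Input: 5,000 host fibroblasts per well; Medium: DMEM, 2% fetal bovine serum; Compound: 50 nL DMSO compound solution per well; Schedule: 3 h host attachment, then at least 90 h co-culture; Detection: luminescent β-galactosidase signal after 60 min lysis.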
# Mdm2-MdmX inh: inhibitors of human Mdm2-MdmX association, primary screen, cell-based, luminescence, split luciferase, SaOS-2, uHTS. SaOS-2 split-luciferase Mdm2/MdmX complementation. inhibition, % at 8 µM. 330,000 tested, 3% active;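 active = inhibition of at least 50% at 8 µM in the primary screen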
# An asterisk follows results filed as active; x = no result shown. In the library only some 5% were active in any assay of this set; here they are far more common.
SMILES,XBP1 UPR activ,CHOP UPR activ,CSC inhib,Beta cell apopt,T cruzi repl,Mdm2-MdmX inh
CC1(C)Cc2c(c(-c3ccco3)nc3sc4c(NCCCO)ncnc4c23)CO1,20.7,-1.7,8.3,-8.6,19.7,20.6
Cc1cc(Cl)n2c(nc3ccccc32)c1C#N,x,x,x,x,71.4*,x
COc1ccc(NC(=O)c2cc3ccccc3cc2O)cc1,-0.2,8.4,86.5*,-10.5,18.2,-56.9
CCn1cc(C(=O)N[C@H](C)c2ccccc2)c(=O)c2cc(F)c(N3CCN(C)CC3)cc21,2.3,1.5,75.5*,5.7,26.0,22.3
CCN1CCN(CCNC(=O)c2ccc(CS(=O)c3ccc(Cl)cc3)o2)CC1 (centres undefined),-6.7,1.2,-0.2,-3.8,-2.9,-7.5
O=C1COc2cc(S(=O)(=O)CCC(=O)N3CCCCC3)c(Cl)cc2N1,-1.6,-0.3,4.0,-5.6,3.1,-12.7
O=[N+]([O-])c1ccc(N/N=C/c2c[nH]c3ccccc23)c(S(=O)(=O)Nc2ccc(Cl)cc2)c1,-1.1,-1.3,101.4*,12.4,28.5,17.8
O=C(Nc1ccncc1)Nc1ccc(Br)cc1Cl,-1.0,-1.2,12.7,-0.5,55.7*,15.7
COc1ccc(CCNc2ncnc3sc(C)cc23)cc1OC,-4.8,3.1,2.9,106.6*,-42.4,10.0
Cc1cc(NC(=O)CCN2C(=O)/C(=C/c3ccccc3F)SC2=S)no1,0.5,0.6,1.6,-5.0,-0.7,21.6
Cc1csc(NC(=O)c2cnccn2)n1,0.1,-0.8,-2.8,0.0,3.9,8.2
Cc1nc(N2CCCCC2)c2c(C)c(C(=O)Nc3cccc(C(F)(F)F)c3)sc2n1,-2.5,-2.1,x,27.0,64.6*,29.5
CCOC(=O)CC1CCCCN1C(=O)c1cc(COc2cccc3cnccc23)on1 (centres undefined),-6.6,4.2,8.7,96.2*,-24.7,35.7
CC(/C=C1\SC(=O)N(CC(=O)Nc2cccc(O)c2)C1=O)=C\c1ccccc1,4.6,0.9,117.0*,-2.8,-5.7,-8.7
Cc1cc(=O)[nH]c(SCC(=O)/C=C2\N(C)c3ccccc3C2(C)C)n1,-2.6,-2.8,-8.2,116.6*,14.7,-7.2
O=C(NCc1ccco1)c1cccc(NS(=O)(=O)c2ccccc2F)c1,2.6,1.1,1.9,-3.3,-14.6,-5.2
COc1cccc(COC(=O)C2CCN(S(=O)(=O)c3ccc(C)cc3C)CC2)c1OC,-3.0,-0.7,-6.8,-2.4,-0.7,17.6
CCn1cc(C(=O)NCc2ccc3c(c2)OCO3)c(=O)c2cc(F)c(N3CCN(C)CC3)cc21,0.1,0.1,17.5,3.7,59.7*,32.7
CCOc1cc(/C=C2/SC(=S)N(Cc3ccccc3)C2=O)ccc1O,1.3,1.8,76.3*,0.1,-3.3,0.8
O=C(N/N=C/c1ccc([N+](=O)[O-])o1)C1CCCC1,-0.6,0.5,12.3,7.5,71.7*,7.7
CC(=O)Nc1ccc2nc(NC(=O)c3cccs3)sc2c1,-1.2,2.3,30.4,9.5,0.8,-120.4
c1ccc(Nc2ccc3c4c(cccc24)CC3)cc1,-0.7,-2.3,11.8,2.0,64.5*,33.7
OC(COc1ccc(OCc2ccccc2)cc1)CN1CCCCC1 (centres undefined),0.1,1.7,31.0,-10.1,56.5*,-11.8
Cc1ccc2cc(C(c3nnnn3C3CCCC3)N(Cc3ccco3)Cc3cccs3)c(=O)[nH]c2c1 (centres undefined),-3.4,0.6,14.3,-1.3,63.1*,-7.0
Cc1ccc(C)c(-c2csc(NC(=O)C3=COCCO3)n2)c1,2.4,0.1,x,76.7*,53.5,2.0
SMILES,XBP1 UPR activ,CHOP UPR activ,CSC inhib,Beta cell apopt,T cruzi repl,Mdm2-MdmX inh
CCCCn1c(NS(=O)(=O)c2ccccc2)c(S(=O)(=O)c2ccc(C)cc2)c2nc3ccccc3nc21,x,x,36.6,85.7*,3.3,x
Cc1ccc2nc(N(CCCN(C)C)C(=O)c3cc4ccccc4oc3=O)sc2c1,3.5,2.6,x,-8.0,59.6*,18.5
CCOC(=O)c1c(C)[nH]c(C)c1S(=O)(=O)NCc1cc(C)ccc1C,-5.3,0.2,-7.6,-6.9,2.5,16.3
COc1ccc(CCNC(=O)c2nn(C)c3c2CS(=O)(=O)c2ccccc2-3)cc1OC,-0.7,1.3,10.2,-0.7,-11.5,-5.9
C=C(C)COc1ccc(-c2ncncc2-c2ccccc2OC)c(O)c1,-5.6,-0.7,18.2,-4.0,66.0*,5.0
COc1cc(C)ccc1OCc1cc(C(=O)N2CCCCCCC2)no1,-1.6,5.7,-5.2,-3.8,0.4,-27.6
CCOc1cc(/C=N/NC(=O)C(=O)NC)cc(Br)c1O,-2.6,1.2,7.4,5.5,-9.3,2.9
CCN(CC)C(=O)Oc1ccc(Cl)c2cccnc12,-0.5,-0.7,-8.5,-1.4,-2.4,4.4
Cc1cc(NC(=O)Cn2cnc3c(nnn3-c3ccc(C)c(Cl)c3)c2=O)no1,-2.2,-0.2,-8.7,-3.5,-8.4,42.6
CC(=O)c1cc(F)ccc1OCC(=O)N1CCN(c2ccc(F)cc2)CC1,-0.2,-0.3,0.1,0.2,-8.5,9.6
COc1ccc(NS(=O)(=O)c2cc(OC)ccc2OC)cc1,-3.6,-0.3,3.4,-2.5,10.9,-1.0
O=c1c(-c2ccccc2)n[nH]c2ccccc12,1.9,2.5,-8.1,4.3,-18.1,-34.5
CCOC(=O)c1cc2sccc2n1CC(=O)N1CCCc2ccccc21,-2.0,0.0,-8.6,5.8,38.6,20.4
CCOC(=O)C(Cc1ccccc1)C(=O)Nc1cccc2ccccc12 (centres undefined),-0.9,-1.9,-22.4,-7.0,1.3,-12.9
COC(=O)c1c(-c2ccc(N(C)C)cc2)sc2ccc(OC)cc12,5.4,5.7,105.6*,7.4,x,-176.2
O=C1C(Nc2ccc(O)cc2)=C/C(=N/S(=O)(=O)c2cccs2)c2ccccc21,x,x,x,x,58.3*,x
CC(C)CN(C(=O)c1ccc([N+](=O)[O-])s1)c1c(N)n(Cc2ccccc2)c(=O)[nH]c1=O,-2.1,1.4,-1.4,1.3,63.5*,16.3
NC(=O)c1c(NC(=O)CCCn2cnc([N+](=O)[O-])n2)sc2c1CCCC2,-1.2,-0.3,-6.1,-3.0,60.1*,-1.6
O=C(CN1CCN(CC(=O)Nc2ccccc2Cl)CC1)NCC1(N2CCOCC2)CCCCC1,-4.3,1.6,x,x,x,10.6
CN(C)CCCN(C(=O)c1cc2ccccc2oc1=O)c1nc2c(F)cccc2s1,-0.9,0.1,x,-9.4,55.9*,15.1
Cc1ccc(CN2CCN(/N=C/c3ccc(Cl)c([N+](=O)[O-])c3)CC2)cc1,-2.5,-0.2,-9.0,x,61.9*,4.2
